Hits are enriched below; roughly 0.9% of the tested compounds scored in any of these assays.
MT1-MMP act inh = blocks activation of human MT1-MMP; AID 651647; GFP/RFP ratio change, % at 20 µM; HT1080 RFP-PRO-GFP cells, GFP/RFP ratio fluorescence, overnight; percent of plate control window, DMSO zero; actives 0.061% (n = 360,000); P50281;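 active = GFP/RFP ratio change of at least 30% with cell ATP level not reduced by more than half and red fluorescence within 50% of control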
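Test system: HT1080 RFP-PRO-GFP cells; Benchmarks: DMSO and RFP-L50D-GFP cell wells; Timing: cells overnight before dosing, compound overnight, 37 °C, 5% CO2; Compound: one 20 µM compound dose with 1% DMSO; Read-out: GFP/RFP fluorescence ratio.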
DDE Tn7 FP inh = inhibitors of Tn7 peptide binding to human fibrin DD(E); P02675; FP displacement of FITC-Tn7 peptide from fibrin DD(E); 0% = median of compound wells per plate; actives 0.13% (n = 370,000); inhibition, % at 8.3 µM;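 active = inhibition above the mean of compounds falling within the control limits plus 3 SD of them, cut at about 14% in these data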
Target sequence (P02675 whole entry, looked up): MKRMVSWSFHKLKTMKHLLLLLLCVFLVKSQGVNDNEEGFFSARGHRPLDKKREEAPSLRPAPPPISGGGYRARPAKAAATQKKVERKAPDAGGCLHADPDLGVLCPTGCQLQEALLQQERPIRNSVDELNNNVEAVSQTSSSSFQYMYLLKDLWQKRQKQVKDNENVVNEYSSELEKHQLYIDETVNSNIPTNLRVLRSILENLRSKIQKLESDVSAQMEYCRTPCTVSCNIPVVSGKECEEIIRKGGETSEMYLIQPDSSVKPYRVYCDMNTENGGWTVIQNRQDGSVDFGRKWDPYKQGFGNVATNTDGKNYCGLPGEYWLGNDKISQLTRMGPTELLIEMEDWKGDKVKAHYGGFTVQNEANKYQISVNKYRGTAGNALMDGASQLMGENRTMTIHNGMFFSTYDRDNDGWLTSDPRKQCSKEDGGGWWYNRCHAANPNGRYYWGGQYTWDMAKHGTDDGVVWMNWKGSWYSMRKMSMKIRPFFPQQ
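System: human fibrin DD(E); quantity: Fibrin-DD(E) at 2 µM final; also added: fluorescent Tn7 probe at 0.1 µM; compound dosing: single nominal test concentration of 8.3 µM per compound; schedule: 10 min preincubation, 3 h with tracer, room temperature; detection: fluorescence polarization of the labelled Tn7 tracer; repeats: one replicate per compound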
DDE Tn6 FP inh = disrupts Tn6 cyclic peptide binding to fibrin D-Dimer-E complex; P02675; Fibrin DD(E) TRITC-Tn6 fluorescence polarization displacement; inhibition, % at 8.3 µM; actives 0.21% (n = 370,000);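 active = inhibition above a per-campaign cutoff: mean of compounds within control limits plus 3 SD, cut at about 15% in these data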
PolyA inh = blocks polyadenylation in yeast reporter cells. S. cerevisiae SKY197-pL101 polyadenylation reporter, beta-gal luminescence; efflux-impaired pdr1/pdr3 knockout yeast; score 100 = 6 SD above DMSO. activity score, % at 12 µM. actives 0.02% (n = 300,000);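 active = lowest replicate activity score at least 50, where 100 means six control SD above control mean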;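 also: yeast exposed to compound for 9 h at 30 °C; higher score means more reporter readthrough which indicates perturbed polyadenylation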
DAGLB inh = blocks human DAGLB lipase activity; Q8NCG7; HEK293T DAGLB membrane lysate, EnzChek fluorogenic substrate; inhibition, % at 5.17 µM; actives 0.059% (n = 340,000); AID 504411; in the data active = inhibition above about 34%
SKN-1 block = inhibitors of C. elegans SKN-1; actives 0.49% (n = 360,000); inhibition, % at 21.8 µM; C. elegans VP596 Pgst-4::GFP/RFP ratio, acrylamide-induced, 24 h;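 active = interference check ratio from 0.5 to 1.5 plus GFP to RFP signal ratio inhibition reaching or exceeding a fixed threshold, cut at about 30% in these data, passing the limit was not always enough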
DDE Tn7 confirm = DD(E)-Tn7 binding inhibition, FP confirmation; FP displacement of TRITC-Tn7 peptide from DD(E); 0% set at plate's compound-well median; shares compounds with DDE Tn7 FP inh; actives 5% (n = 460); AID 720628; inhibition, % at 8.3 µM;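 active = inhibition above the campaign cutoff, the mean of compounds within control limits plus 3 SD, cut at about 14% in these data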;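 also: displacers lower polarization since freed probe rises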
DDE Tn7 FP ctr = counter-screen for inhibitors of Tn7 peptide binding to fibrin DD(E) | shares compounds with DDE Tn7 FP inh | TRITC-Tn7 probe displacement, fluorescence polarization | inhibition, % at 8.3 µM | actives 3% (n = 460) | AID 720633;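 active = inhibition above the cutoff, the mean of compounds lying between the control bounds plus 3 SD of those compounds, cut at about 17% in these data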
Hits are given with their value.

O=C(Cn1cc([N+](=O)[O-])cn1)N1CCN(c2ccccc2)CC1 was read as MT1-MMP act inh inactive, DDE Tn7 FP inh inactive, DDE Tn6 FP inh inactive, PolyA inh inactive, DAGLB inh inactive and SKN-1 block inactive.
COc1ccc(C2=Nn3c(nnc3-c3cccnc3)SC2)cc1OC was read as MT1-MMP act inh inactive, DDE Tn7 FP inh inactive, DDE Tn6 FP inh inactive, PolyA inh inactive, DAGLB inh inactive and SKN-1 block inactive.
Cc1cc2ncn(S(=O)(=O)N3CCCCC3)c2cc1C was read as MT1-MMP act inh inactive, DDE Tn7 FP inh 14, DDE Tn6 FP inh inactive, PolyA inh inactive, DAGLB inh inactive, SKN-1 block inactive, DDE Tn7 confirm inactive and DDE Tn7 FP ctr inactive.
`CCOC(=O)Cn1nc(-c2ccc(F)cc2)oc1=O` gave MT1-MMP act inh inactive, DDE Tn7 FP inh 14, DDE Tn6 FP inh inactive, PolyA inh inactive, DAGLB inh inactive, SKN-1 block inactive, DDE Tn7 confirm inactive and DDE Tn7 FP ctr inactive.
Screening Cc1cc(C)cc(NC(=O)OC2CCC23CCCCC3)c1 (centres undefined) returned DDE Tn7 FP inh inactive and DDE Tn6 FP inh inactive.
Cn1c(=O)oc2cc(S(=O)(=O)N3CCN(c4cccc(C(F)(F)F)c4)CC3)ccc21 was read as DDE Tn7 FP inh inactive and DDE Tn6 FP inh inactive.
For O=C(O)c1ccc(NC2=C/C(=N/S(=O)(=O)c3ccccc3)c3ccccc3C2=O)cc1 the results were MT1-MMP act inh inactive, DDE Tn7 FP inh inactive, DDE Tn6 FP inh inactive, DAGLB inh inactive and SKN-1 block inactive.
Screening COc1cc(-c2csc(N3CCC(C(N)=O)CC3)n2)cc(OC)c1OC returned DDE Tn7 FP inh inactive and DDE Tn6 FP inh inactive.
Screening CCCCNC(=O)CCn1nc(-c2ccccc2)ccc1=O returned MT1-MMP act inh inactive, DDE Tn7 FP inh inactive, DDE Tn6 FP inh inactive, PolyA inh inactive, DAGLB inh inactive and SKN-1 block inactive.
COCCn1c(SCC(=O)Nc2cc(C)cc(C)c2)nnc1C(C)C was read as MT1-MMP act inh inactive, DDE Tn7 FP inh inactive, DDE Tn6 FP inh inactive, PolyA inh inactive, DAGLB inh inactive and SKN-1 block inactive.
`CCc1cccc(C)c1NC(=S)NCc1ccccc1` gave MT1-MMP act inh inactive, DDE Tn7 FP inh inactive, DDE Tn6 FP inh inactive, PolyA inh inactive, DAGLB inh inactive and SKN-1 block inactive.
For Cc1ccc(NC(=O)/C=C/c2ccc([N+](=O)[O-])s2)c(C)c1 the results were MT1-MMP act inh inactive, DDE Tn7 FP inh inactive, DDE Tn6 FP inh inactive, PolyA inh inactive, DAGLB inh inactive and SKN-1 block inactive.
O=c1[nH]c(-[n+]2ccc3ccccc3c2)c(/C=N/N=C(\[O-])c2ccccc2)s1 was read as MT1-MMP act inh inactive, DDE Tn7 FP inh 17, DDE Tn6 FP inh inactive, PolyA inh inactive, DAGLB inh inactive, SKN-1 block inactive, DDE Tn7 confirm inactive and DDE Tn7 FP ctr inactive.
`COc1cc(O)c(C(CCN2CCOCC2)c2ccc(N(C)C)cc2)c(OC)c1` (centres undefined) gave MT1-MMP act inh inactive, DDE Tn7 FP inh 14, DDE Tn6 FP inh inactive, PolyA inh inactive, DAGLB inh inactive, SKN-1 block inactive, DDE Tn7 confirm inactive and DDE Tn7 FP ctr inactive.
CC(=O)Oc1ccc2c(c1)C(=O)c1ccccc1CO2 was read as MT1-MMP act inh inactive, DDE Tn7 FP inh 14, DDE Tn6 FP inh inactive, PolyA inh inactive, DAGLB inh inactive, SKN-1 block inactive, DDE Tn7 confirm inactive and DDE Tn7 FP ctr inactive.
For CCn1c2ccccc2c2cc(NC(=O)COC(=O)c3cccc(OC)c3)ccc21 the results were DDE Tn7 FP inh inactive and DDE Tn6 FP inh inactive.
For Cc1cc2nc3c(=O)[nH]c(=S)[nH]c3nc2cc1NC(=O)C(F)(F)F the results were MT1-MMP act inh inactive, DDE Tn7 FP inh 16, DDE Tn6 FP inh inactive, PolyA inh inactive, DAGLB inh inactive, SKN-1 block inactive, DDE Tn7 confirm inactive and DDE Tn7 FP ctr inactive.
For Cc1ccc(-c2csc3ncnc(SCC(N)=O)c23)cc1 the results were DDE Tn7 FP inh 16, DDE Tn6 FP inh inactive, PolyA inh inactive, DAGLB inh inactive, SKN-1 block inactive, DDE Tn7 confirm inactive and DDE Tn7 FP ctr inactive.
Cc1cc(C)nc(NS(=O)(=O)c2ccc(N/C=C\C(=O)c3ccc(Cl)cc3)cc2)n1 was read as MT1-MMP act inh inactive, DDE Tn7 FP inh 14, DDE Tn6 FP inh inactive, PolyA inh inactive, DAGLB inh inactive, SKN-1 block inactive, DDE Tn7 confirm inactive and DDE Tn7 FP ctr inactive.
Screening COc1ccc(/C=N/c2c(-c3ccco3)nc3ccccn23)cc1OC returned MT1-MMP act inh inactive, DDE Tn7 FP inh 15, DDE Tn6 FP inh inactive, PolyA inh inactive, DAGLB inh inactive, SKN-1 block inactive, DDE Tn7 confirm inactive and DDE Tn7 FP ctr inactive.
`COc1cc(C2c3cc4c(cc3OC(NCc3ccccc3)C2C)OCO4)cc(OC)c1OC` (centres undefined) gave MT1-MMP act inh inactive, DDE Tn7 FP inh 14, DDE Tn6 FP inh inactive, DAGLB inh inactive, SKN-1 block inactive, DDE Tn7 confirm inactive and DDE Tn7 FP ctr inactive.
Screening CCCN(CC1CC1)C(=O)CNc1nnnn1-c1ccccc1 returned DDE Tn7 FP inh inactive and DDE Tn6 FP inh inactive.
C/C(=N\NC(=O)CSCc1ccc(Cl)cc1)c1ccc2c(c1)OCCO2 was read as MT1-MMP act inh inactive, DDE Tn7 FP inh 14, DDE Tn6 FP inh inactive, PolyA inh inactive, DAGLB inh inactive, SKN-1 block inactive, DDE Tn7 confirm inactive and DDE Tn7 FP ctr inactive.
COc1ccc(C2Nc3ccccc3C(=O)N2Cc2ccco2)cc1COc1c(C)cc(NC(C)=O)cc1C (centres undefined) was read as DDE Tn7 FP inh inactive and DDE Tn6 FP inh inactive.
Cc1cc(C)n(-c2nc3ccccc3c(=O)n2OCC(=O)Nc2c(C)cccc2C)n1 was read as MT1-MMP act inh inactive, DDE Tn7 FP inh 16, DDE Tn6 FP inh inactive, PolyA inh inactive, DAGLB inh inactive, SKN-1 block inactive, DDE Tn7 confirm inactive and DDE Tn7 FP ctr inactive.
Screening Cc1ccc(NC(=O)Cn2c(O)c(N=NC(N)=O)c3ccccc32)cc1 returned MT1-MMP act inh inactive, DDE Tn7 FP inh 14, DDE Tn6 FP inh inactive, PolyA inh inactive, DAGLB inh inactive, SKN-1 block inactive, DDE Tn7 confirm inactive and DDE Tn7 FP ctr inactive.

Assay outcomes from PubChem BioAssay.
